Measured values: ChEMBL document CHEMBL1250541, “20-Aminosteroids as a novel class of selective and complete androgen receptor antagonists and inhibitors of prostate cancer cell growth” (Bioorg Med Chem, 2010)
The source made the active and inactive calls. No cut-off for these calls is given here.

How the values were obtained:
[1] = system: Androgen receptor (Homo sapiens), P10275 [T878A]; assay: Agonist activity at human androgen receptor T877A mutant expressed in human CV1 cells assessed as induction of receptor-mediated transactivation by MMTV-luciferase reporter gene assay; format: functional, cell-based; conditions: CV-1
Chain of Androgen receptor (Homo sapiens), P10275 [T878A] (P10275 whole entry T878A): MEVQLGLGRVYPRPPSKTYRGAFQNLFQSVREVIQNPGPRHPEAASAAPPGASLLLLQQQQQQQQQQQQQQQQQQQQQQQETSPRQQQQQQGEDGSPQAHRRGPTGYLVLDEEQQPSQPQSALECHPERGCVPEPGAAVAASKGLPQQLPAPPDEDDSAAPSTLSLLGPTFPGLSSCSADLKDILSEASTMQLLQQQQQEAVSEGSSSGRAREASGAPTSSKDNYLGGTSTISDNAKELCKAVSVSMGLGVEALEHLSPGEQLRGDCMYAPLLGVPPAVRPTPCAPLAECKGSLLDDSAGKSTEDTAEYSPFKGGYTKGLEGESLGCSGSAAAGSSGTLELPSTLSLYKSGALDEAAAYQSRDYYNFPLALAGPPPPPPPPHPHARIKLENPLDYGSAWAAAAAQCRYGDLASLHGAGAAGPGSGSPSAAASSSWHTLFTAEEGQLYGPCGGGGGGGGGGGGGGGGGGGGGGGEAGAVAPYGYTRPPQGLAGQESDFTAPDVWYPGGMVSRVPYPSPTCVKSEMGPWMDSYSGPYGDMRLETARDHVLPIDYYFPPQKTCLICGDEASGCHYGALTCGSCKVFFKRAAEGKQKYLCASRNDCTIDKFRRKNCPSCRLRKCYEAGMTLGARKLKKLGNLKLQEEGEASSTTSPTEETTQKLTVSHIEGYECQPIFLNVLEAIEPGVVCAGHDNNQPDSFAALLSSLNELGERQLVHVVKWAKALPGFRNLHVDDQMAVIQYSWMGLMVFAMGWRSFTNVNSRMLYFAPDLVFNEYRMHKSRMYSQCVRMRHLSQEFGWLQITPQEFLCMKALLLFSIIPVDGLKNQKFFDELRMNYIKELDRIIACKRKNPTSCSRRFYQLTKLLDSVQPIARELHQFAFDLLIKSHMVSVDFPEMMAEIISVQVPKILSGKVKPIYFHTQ
Summary of the method: (§1)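 CV1 cells seeded at 1.2 × 10⁵ per well in DMEM with 5% charcoal-stripped serum, CaPO₄-transfected 18 h later with MMTV-luciferase reporter, human AR (wild type or T877A) expression vector and CMV-β-galactosidase control. After 24 h, medium was replaced with compounds alone or R1881. Cells were harvested 96 h later. Luciferase was normalized to β-gal (RLU). Duplicates, repeated at least twice.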

[2] = biological target: T1, Androgen receptor (Homo sapiens) (UniProt P10275); assay: Antagonist activity at human androgen receptor in human LNCAP cells assessed as inhibition of PSA mRNA expression by RT-PCR; format: functional, cell-based
T1 sequence (whole entry): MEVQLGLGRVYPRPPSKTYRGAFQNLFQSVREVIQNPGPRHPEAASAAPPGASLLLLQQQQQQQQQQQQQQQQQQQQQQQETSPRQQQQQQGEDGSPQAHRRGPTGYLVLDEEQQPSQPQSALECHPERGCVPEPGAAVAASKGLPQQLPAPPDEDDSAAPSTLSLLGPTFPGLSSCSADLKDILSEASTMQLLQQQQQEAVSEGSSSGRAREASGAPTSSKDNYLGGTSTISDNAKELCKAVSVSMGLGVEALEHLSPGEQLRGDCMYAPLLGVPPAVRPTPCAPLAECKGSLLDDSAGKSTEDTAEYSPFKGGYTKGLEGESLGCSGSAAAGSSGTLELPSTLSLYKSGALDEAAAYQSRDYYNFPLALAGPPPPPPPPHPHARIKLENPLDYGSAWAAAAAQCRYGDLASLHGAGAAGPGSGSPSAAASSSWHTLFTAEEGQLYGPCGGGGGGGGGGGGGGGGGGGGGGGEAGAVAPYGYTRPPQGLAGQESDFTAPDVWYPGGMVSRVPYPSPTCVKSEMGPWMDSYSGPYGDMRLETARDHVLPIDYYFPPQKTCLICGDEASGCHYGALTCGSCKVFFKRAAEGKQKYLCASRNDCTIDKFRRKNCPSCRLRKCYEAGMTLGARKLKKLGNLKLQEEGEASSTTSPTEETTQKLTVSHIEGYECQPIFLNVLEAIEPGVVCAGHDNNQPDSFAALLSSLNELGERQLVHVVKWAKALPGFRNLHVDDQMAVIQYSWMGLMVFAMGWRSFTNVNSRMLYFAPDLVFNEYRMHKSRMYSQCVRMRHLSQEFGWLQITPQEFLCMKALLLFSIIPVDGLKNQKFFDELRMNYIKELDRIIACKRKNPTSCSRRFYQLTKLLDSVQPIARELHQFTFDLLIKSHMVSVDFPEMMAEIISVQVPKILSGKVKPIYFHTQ
Summary of the method: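 LNCaP cells treated with or without androgens plus compounds at 10 µM. DMSO-treated cells served as control. PSA mRNA was normalized to beta-actin expression.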

[3] = system: Androgen receptor (Homo sapiens), P10275 [T878A]; assay: Antagonist activity at human androgen receptor T877A mutant expressed in human CV1 cells assessed as inhibition of receptor-mediated transactivation at 1 uM by MMTV-luciferase reporter gene assay; format: functional, cell-based; conditions: CV-1
Summary of the method: (§2)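 CV1 cells in DMEM with 5% charcoal-stripped serum, transfected by CaPO₄ with MMTV-luciferase, wild-type or T877A human AR vector and CMV-β-galactosidase. Compounds were added together with the agonist R1881 24 h post-transfection. After a further 96 h, luciferase was read and normalized to β-gal activity as RLU. Duplicates, repeated at least twice. NBBS antagonist and DMSO served as controls.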

[4] = biological target: T1, Androgen receptor (Homo sapiens); assay: Antagonist activity at human androgen receptor expressed in human CV1 cells assessed as inhibition of receptor-mediated transactivation at 1 uM by MMTV-luciferase reporter gene assay; format: functional, cell-based; conditions: CV-1; summary of the method: as §2
Androgen receptor = biological target: T2, Androgen receptor (Homo sapiens, UniProt P10275); assay: Antagonist activity at human androgen receptor expressed in human CV1 cells assessed as inhibition of receptor-mediated transactivation by MMTV-luciferase reporter gene assay; format: functional, cell-based, CV-1
T2 sequence (P10275 whole entry): T1 sequence (whole entry)

[5] = biological target: T1, Androgen receptor (Homo sapiens); assay: Agonist activity at human androgen receptor expressed in human CV1 cells assessed as induction of receptor-mediated transactivation by MMTV-luciferase reporter gene assay; format: functional, cell-based; conditions: CV-1; summary of the method: as §1
PC-3 = assay: Cytotoxicity against human PC3 cells after 2 days; format: functional, cell-based
Summary of the method: (§3)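 Cells seeded in triplicate in 6-well plates at 25 × 10³ (LNCaP) or 5 × 10³ (PC3) per well in medium with 5% FCS. After 2 days they were treated with DMSO or compounds, with medium and compound renewed every second/third day. Cells were counted on the indicated days and normalized to day 0. Atraric acid served as positive control.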

LNCaP [6] = assay: Cytotoxicity against human LNCAP cells at 10 uM after 2 days; format: functional, cell-based; summary of the method: as §3
LNCaP [7] = assay: Induction of senescence in human LNCAP cells assessed as beta galactosidase activity after 3 days; format: functional, cell-based
[8] = system: Androgen receptor (Homo sapiens), P10275 [T878A]; assay: Antagonist activity at human androgen receptor T877A mutant expressed in human CV1 cells assessed as inhibition of receptor-mediated transactivation by MMTV-luciferase reporter gene assay; format: functional, cell-based; conditions: CV-1; summary of the method: as §2

Structure (SMILES)	Activity [1]	IC50 (Androgen receptor) [µM]	Activity [5]	further results
C[C@]12CC[C@H]3[C@@H](CC=C4C[C@@H](O)CC[C@@]43C)[C@@H]1CC[C@@H]2[C@]1(C)CC=CC(=O)N1	inactive	3	inactive	Activity [2]: Active; Activity [3]: Active; Activity [4]: Active; Activity (PC-3): inactive; Activity (LNCaP [6]): Active; Activity (LNCaP [7]): Active
C=CC[C@](C)(N)[C@H]1CC[C@H]2[C@@H]3CC=C4C[C@@H](O)CC[C@]4(C)[C@H]3CC[C@@]21C	Active		inactive	
C[C@]12CC[C@H]3[C@@H](CC=C4C[C@@H](O)CC[C@@]43C)[C@@H]1CC[C@@H]2[C@](C)(N)Cc1ccccc1			inactive	
C=CC(C)[C@@](C)(N)[C@H]1CC[C@H]2[C@@H]3CC=C4C[C@@H](O)CC[C@]4(C)[C@H]3CC[C@@]21C (some centres undefined)	Active		inactive	
C=CC[C@@](C)(N)[C@H]1CC[C@H]2[C@@H]3CC=C4C[C@@H](O)CC[C@]4(C)[C@H]3CC[C@@]21C	Active		inactive	
C[C@]12CC[C@H]3[C@@H](CC=C4C[C@@H](O)CC[C@@]43C)[C@@H]1CC[C@@H]2[C@@]1(C)CC=CC(=O)N1	inactive	2	inactive	Activity [2]: Active; Activity [8]: Active
COC(=O)c1c(C)cc(O)c(C)c1O				Activity (LNCaP [6]): Active
C[C@]12CC[C@H]3[C@@H](CCC4=CC(=O)CC[C@@]43C)[C@@H]1CC[C@@H]2[C@]1(C)CC=CC(=O)N1		0.5	inactive	
